The source made the active and inactive calls. The calls are words filed in the database; no cut-off is given here.

Indoleamine 2,3-dioxygenase 1, sequence (P14902 whole entry): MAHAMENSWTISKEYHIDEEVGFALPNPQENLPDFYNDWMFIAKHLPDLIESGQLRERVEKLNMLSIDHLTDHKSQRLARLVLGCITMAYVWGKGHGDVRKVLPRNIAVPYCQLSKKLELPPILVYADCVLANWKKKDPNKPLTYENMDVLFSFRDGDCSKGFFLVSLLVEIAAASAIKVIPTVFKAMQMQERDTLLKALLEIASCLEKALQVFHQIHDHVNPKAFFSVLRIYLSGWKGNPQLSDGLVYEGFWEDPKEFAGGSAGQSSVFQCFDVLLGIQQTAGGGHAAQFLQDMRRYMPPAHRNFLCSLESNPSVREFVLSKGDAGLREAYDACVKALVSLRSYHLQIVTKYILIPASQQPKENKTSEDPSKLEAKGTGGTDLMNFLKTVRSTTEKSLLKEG

The first assay addresses Indoleamine 2,3-dioxygenase 1 (Homo sapiens, UniProt P14902). Nature of the assay: Binding affinity to IDO1 (unknown origin) assessed as dissociation constant by bio-layer interferometry assay.
Settings: not given
The gist of the method: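 Bio-layer interferometry measured binding to IDO1 at 30 °C in PBS with 0.5% DMSO. Kd, kon and koff were derived.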
Background: In BLI a coated tip is dipped into the sample, and binding shifts an interference pattern.
Regarding `C[C@@H](C(=O)Nc1ccc(OC2CCN(C(=O)CCOCCOCCNc3cccc4c3C(=O)N(C3CCC(=O)N(C)C3=O)C4=O)CC2)cc1)[C@H]1CC[C@@H](c2ccnc3ccc(F)cc32)CC1` (stereo partly specified), the Kd (usually the free concentration of one partner at which half of the binding sites on the other are occupied at equilibrium, for simple one-to-one binding) amounted to 1100 nM.

A further assay deals with von Hippel-Lindau disease tumor suppressor/Indoleamine 2,3-dioxygenase 1 (Homo sapiens) (UniProt P14902+P40337). Nature of the assay: Protac activity at IDO1/VHL in IFNgamma-stimulated human U87 cells assessed as IDO1 degradation at 10 uM measured after 24 hrs by Western blotting analysis relative to control.
von Hippel-Lindau disease tumor suppressor/Indoleamine 2,3-dioxygenase 1 (Homo sapiens), sequence (P14902 whole entry, looked up): as the sequence (P14902 whole entry) above
von Hippel-Lindau disease tumor suppressor/Indoleamine 2,3-dioxygenase 1 (Homo sapiens), sequence (P40337 whole entry, looked up): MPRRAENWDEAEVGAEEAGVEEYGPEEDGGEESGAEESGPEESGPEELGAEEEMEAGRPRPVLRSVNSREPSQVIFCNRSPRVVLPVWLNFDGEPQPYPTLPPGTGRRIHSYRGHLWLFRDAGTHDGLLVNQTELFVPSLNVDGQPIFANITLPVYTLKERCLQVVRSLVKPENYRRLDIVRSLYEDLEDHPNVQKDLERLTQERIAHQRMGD
Settings: not given
It counts as cell-based. The essentials: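 U87 GBM cells primed with human IFNγ 50 ng/mL for 24 h, then exposed to PROTAC at 10 μM for 24 h. Lysates run on western blot; IDO1 bands quantified by densitometry and expressed as percent of normalized IDO1 protein level.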
Turning to `Cc1ncsc1-c1ccc(CNC(=O)[C@H]2C[C@H](O)CN2C(=O)[C@H](NCCCOc2cc(NC(=O)[C@H](C)[C@H]3CC[C@@H](c4ccnc5ccc(F)cc54)CC3)ccc2Cl)C(C)(C)C)cc1`, the Activity was 0%.
Still for that read-out and setting: the figure for `Cc1ncsc1-c1ccc(CNC(=O)[C@@H]2C[C@@H](O)CN2C(=O)[C@@H](NCCOCCOc2ccc(NC(=O)[C@H](C)[C@H]3CC[C@@H](c4ccnc5ccc(F)cc54)CC3)cc2)C(C)(C)C)cc1` is 0%; for `Cc1ncsc1-c1ccc(CNC(=O)[C@H]2C[C@H](O)CN2C(=O)[C@H](NCCCCCCCCCOc2cc(NC(=O)[C@H](C)[C@H]3CC[C@@H](c4ccnc5ccc(F)cc54)CC3)ccc2Cl)C(C)(C)C)cc1` it is 3%.
Regarding `Cc1ncsc1-c1ccc(CNC(=O)[C@@H]2C[C@@H](O)CN2C(=O)[C@@H](NC(=O)C2(F)CC2)C(C)(C)C)c(OCCOCCCN2CCC(Oc3ccc(NC(=O)[C@H](C)[C@H]4CC[C@@H](c5ccnc6ccc(F)cc65)CC4)cc3)CC2)c1`, the Activity came to 0%.
Turning to `Cc1ncsc1-c1ccc(CNC(=O)[C@@H]2C[C@@H](O)CN2C(=O)[C@@H](NC(=O)C2(F)CC2)C(C)(C)C)c(OCCOCCOCCOCCOCCOc2cc(NC(=O)[C@H](C)[C@H]3CC[C@@H](c4ccnc5ccc(F)cc54)CC3)ccc2Cl)c1`, the Activity came out at 0%.
On to `Cc1ncsc1-c1ccc(CNC(=O)[C@@H]2C[C@@H](O)CN2C(=O)[C@@H](NC(=O)C2(F)CC2)C(C)(C)C)c(OCCOCCC(=O)N2CCC(Oc3ccc(NC(=O)[C@H](C)[C@H]4CC[C@@H](c5ccnc6ccc(F)cc65)CC4)cc3)CC2)c1`, for which the Activity is 72%.
On the same count and under the same terms, the figure for `Cc1ncsc1-c1ccc(CNC(=O)[C@@H]2C[C@@H](O)CN2C(=O)[C@@H](NCCOCCOCCOCCOc2cc(NC(=O)[C@H](C)[C@H]3CC[C@@H](c4ccnc5ccc(F)cc54)CC3)ccc2Cl)C(C)(C)C)cc1` is 0%; for `Cc1ncsc1-c1ccc(CNC(=O)[C@@H]2C[C@@H](O)CN2C(=O)[C@@H](NC(=O)C2(F)CC2)C(C)(C)C)c(OCCOCCOCCOCCOCCOc2ccc(NC(=O)[C@H](C)[C@H]3CC[C@@H](c4ccnc5ccc(F)cc54)CC3)cc2)c1` it is 0%.
Still for that read-out and setting: the figure for `Cc1ncsc1-c1ccc(CNC(=O)[C@@H]2C[C@@H](O)CN2C(=O)[C@@H](NC(=O)C2(F)CC2)C(C)(C)C)c(OCCCCCCOc2cc(NC(=O)[C@H](C)[C@H]3CC[C@@H](c4ccnc5ccc(F)cc54)CC3)ccc2Cl)c1` is 0%; for `Cc1ncsc1-c1ccc(CNC(=O)[C@@H]2C[C@@H](O)CN2C(=O)[C@@H](NCCOCCOCCOCCOCCOCCOc2cc(NC(=O)[C@H](C)[C@H]3CC[C@@H](c4ccnc5ccc(F)cc54)CC3)ccc2Cl)C(C)(C)C)cc1` it is 0%.
The same measure, in the same setting: the figure for `Cc1ncsc1-c1ccc(CNC(=O)[C@@H]2C[C@@H](O)CN2C(=O)[C@@H](NC(=O)C2(F)CC2)C(C)(C)C)c(OCCOCCOCCOc2cc(NC(=O)[C@H](C)[C@H]3CC[C@@H](c4ccnc5ccc(F)cc54)CC3)ccc2Cl)c1` is 0%.
Turning to `Cc1ncsc1-c1ccc(CNC(=O)[C@@H]2C[C@@H](O)CN2C(=O)[C@@H](NC(=O)C2(F)CC2)C(C)(C)C)c(OCCOCCOCCC(=O)N2CC(Oc3ccc(NC(=O)[C@H](C)[C@H]4CC[C@@H](c5ccnc6ccc(F)cc65)CC4)cc3)C2)c1`, the Activity stood at 91%.
In the case of `Cc1ncsc1-c1ccc(CNC(=O)[C@@H]2C[C@@H](O)CN2C(=O)[C@@H](NCCOCCOCCOc2ccc(NC(=O)[C@H](C)[C@H]3CC[C@@H](c4ccnc5ccc(F)cc54)CC3)cc2)C(C)(C)C)cc1`, the Activity was 0%.
Regarding `Cc1ncsc1-c1ccc(CNC(=O)[C@@H]2C[C@@H](O)CN2C(=O)[C@@H](NCCOCCOCCC(=O)N2CCC(Oc3ccc(NC(=O)[C@H](C)[C@H]4CC[C@@H](c5ccnc6ccc(F)cc65)CC4)cc3)CC2)C(C)(C)C)cc1`, the Activity stood at 67%.

The target in a further assay is Protein cereblon/Indoleamine 2,3-dioxygenase 1 (Homo sapiens, UniProt P14902+Q96SW2). The assay can be described thus: Protac activity at CRBN/IDO1 in human U87 cells assessed as decrease in phosphorylated NF-kappaB p65 in nucleus at 1 to 10 uM measured after 24 hrs by Western blot analysis. It counts as cell-based. To be noted: dose 1-10 µM. In general terms: Immunoblotting shows a protein as a band on a membrane.
Protein cereblon/Indoleamine 2,3-dioxygenase 1, sequence (P14902 whole entry, looked up): as the sequence (P14902 whole entry) above
Protein cereblon/Indoleamine 2,3-dioxygenase 1, sequence (Q96SW2 whole entry, looked up): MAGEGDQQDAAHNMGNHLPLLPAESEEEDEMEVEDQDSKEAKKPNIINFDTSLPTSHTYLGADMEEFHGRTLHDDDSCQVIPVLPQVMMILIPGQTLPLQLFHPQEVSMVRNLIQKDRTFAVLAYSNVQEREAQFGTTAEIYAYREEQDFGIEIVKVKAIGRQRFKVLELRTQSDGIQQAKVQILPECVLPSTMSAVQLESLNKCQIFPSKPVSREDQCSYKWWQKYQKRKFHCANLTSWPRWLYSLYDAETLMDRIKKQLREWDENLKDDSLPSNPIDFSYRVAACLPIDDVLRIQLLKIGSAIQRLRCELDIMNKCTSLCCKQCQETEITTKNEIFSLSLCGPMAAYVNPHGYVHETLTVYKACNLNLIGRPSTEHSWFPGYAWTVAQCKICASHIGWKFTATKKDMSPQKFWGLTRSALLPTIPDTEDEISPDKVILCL
Take `C[C@@H](C(=O)Nc1ccc(OC2CCN(C(=O)CCOCCOCCNc3cccc4c3C(=O)N(C3CCC(=O)N(C)C3=O)C4=O)CC2)cc1)[C@H]1CC[C@@H](c2ccnc3ccc(F)cc32)CC1` (stereo partly specified): the result was Active.

The values above are taken from ChEMBL document CHEMBL5150051, “Identification and Characterization of a Novel Indoleamine 2,3-Dioxygenase 1 Protein Degrader for Glioblastoma” (J Med Chem, 2022).
